Measured values published in ChEMBL document CHEMBL1143988, “11-(pyridinylphenyl)steroids--a new class of mixed-profile progesterone agonists/antagonists” (Bioorg Med Chem, 2008).

Tests used:
Assay type in all cases: functional, cell-based
[1] = molecular target: T1, Progesterone receptor (Homo sapiens) (UniProt P06401); experiment: Agonist activity at human PRB expressed in CHO cells relative to Org 2058
T1 sequence (whole entry): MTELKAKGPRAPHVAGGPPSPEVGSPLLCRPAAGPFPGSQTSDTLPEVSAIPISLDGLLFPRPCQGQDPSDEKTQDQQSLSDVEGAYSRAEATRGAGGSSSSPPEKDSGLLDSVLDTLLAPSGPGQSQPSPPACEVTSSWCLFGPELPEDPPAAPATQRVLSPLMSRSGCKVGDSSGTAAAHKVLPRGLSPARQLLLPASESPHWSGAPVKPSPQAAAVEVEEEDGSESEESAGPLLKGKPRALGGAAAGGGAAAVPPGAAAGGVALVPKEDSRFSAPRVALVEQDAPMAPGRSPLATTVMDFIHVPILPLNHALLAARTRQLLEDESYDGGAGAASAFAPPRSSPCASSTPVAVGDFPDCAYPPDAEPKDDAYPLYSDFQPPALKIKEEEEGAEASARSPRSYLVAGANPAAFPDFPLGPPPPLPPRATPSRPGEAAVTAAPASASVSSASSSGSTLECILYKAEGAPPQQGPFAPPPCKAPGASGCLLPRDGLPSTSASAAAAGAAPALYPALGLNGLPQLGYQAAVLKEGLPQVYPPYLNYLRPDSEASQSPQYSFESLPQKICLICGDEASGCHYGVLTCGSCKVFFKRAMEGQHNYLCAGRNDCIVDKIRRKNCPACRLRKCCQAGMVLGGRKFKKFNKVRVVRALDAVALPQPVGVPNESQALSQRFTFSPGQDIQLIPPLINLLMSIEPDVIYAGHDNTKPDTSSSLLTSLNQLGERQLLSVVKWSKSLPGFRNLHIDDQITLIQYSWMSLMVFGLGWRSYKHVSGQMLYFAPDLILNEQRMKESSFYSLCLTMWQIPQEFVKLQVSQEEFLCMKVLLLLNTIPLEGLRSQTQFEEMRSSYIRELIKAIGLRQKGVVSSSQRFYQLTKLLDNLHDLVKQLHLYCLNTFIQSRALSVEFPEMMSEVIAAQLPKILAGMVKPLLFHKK

Progesterone receptor [2] = molecular target: T2, Progesterone receptor (Homo sapiens, UniProt P06401); experiment: Antagonist activity at human PRB expressed in CHO cells assessed as inhibition of Org 2058 induced-transactivation
T2 sequence (P06401 whole entry): T1 sequence (whole entry)
Summary of the method: (§1)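 PR-B-mediated luciferase transactivation antagonist mode, run in the same setting as the agonist assay, with 0.1 nM Org 2058 as inducer; IC50 taken from inhibition of luciferase induction. Efficacy given relative to the antagonist Org 31710, whose effect is set to 100%.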

[3] = molecular target: T1, Progesterone receptor (Homo sapiens); experiment: (§2) Antagonist activity at human PRB expressed in CHO cells assessed as inhibition of Org 2058 induced-transactivation relative to Org 31710; summary of the method: as §1
Progesterone receptor [4] = molecular target: T2, Progesterone receptor; experiment: Agonist activity at human PRB expressed in CHO cells
Progesterone receptor [5] = molecular target: T2, Progesterone receptor; experiment: as §2; summary of the method: as §1

Row | SMILES | Efficacy [1] [%] | IC50 (Progesterone receptor [2]) [pM] | Efficacy [3] [%] | EC50 (Progesterone receptor [4]) [pM] | IC50 (Progesterone receptor [5]) [pM]
1 | C[C@@H]1C[C@H]2[C@@H]3CCC4=CC(=O)CCC4=C3[C@@H](c3ccc(-c4cnc5ccccc5c4)cc3)C[C@]2(C)[C@H]1C(=O)C1CC1 | 50 | 3140 | 24 |  | 
2 | COC[C@]1(OC)CC[C@H]2[C@@H]3CCC4=CC(=O)CCC4=C3[C@@H](c3ccc(/C=N/O)cc3)C[C@@]21C [ASOPRISNIL] |  | 200 | 97 | > 100000 | 
3 | C[C@]12C[C@H](c3ccc(-c4cccnc4)cc3)C3=C4CCC(=O)C=C4CC[C@H]3[C@@H]1CC[C@@H]2C(=O)C1CC1 | 36 | 750 | 66 |  | 
4 | COc1ccc(-c2ccc([C@H]3C[C@@]4(C)[C@@H](CCC45CCCC5=O)[C@@H]4CCC5=CC(=O)CCC5=C43)cc2)cn1 (stereo partly drawn) | 20 | 550 | 62 | 150 | 
5 | C[C@@H]1C[C@H]2[C@@H]3CCC4=CC(=O)CCC4=C3[C@@H](c3ccc(-c4cnccn4)cc3)C[C@]2(C)[C@H]1C(=O)C1CC1 | 54 | 1300 | 35 |  | 
6 | C=C[C@@H]1C[C@H]2[C@@H]3CCC4=CC(=O)CCC4=C3[C@@H](c3ccc(-c4ccc(OC)nc4)cc3)C[C@]2(C)[C@H]1C(=O)C1CC1 | 41 | 980 | 45 |  | 
7 | C=C[C@@H]1C[C@H]2[C@@H]3CCC4=CC(=O)CCC4=C3[C@@H](c3ccc(-c4cccnc4)cc3)C[C@]2(C)[C@H]1C(=O)C1CC1 | 47 | 610 | 38 |  | 
8 | C[C@@H]1C[C@H]2[C@@H]3CCC4=CC(=O)CCC4=C3[C@@H](c3ccc(-c4ccc(Cl)nc4)cc3)C[C@]2(C)[C@H]1C(=O)C1CC1 | 47 | 470 | 43 |  | 
9 | C[C@@H]1C[C@H]2[C@@H]3CCC4=CC(=O)CCC4=C3[C@@H](c3ccc(-c4ccncc4)cc3)C[C@]2(C)[C@H]1C(=O)C1CC1 | 56 | 2500 | 27 |  | 
10 | C[C@@H]1C[C@H]2[C@@H]3CCC4=CC(=O)CCC4=C3[C@@H](c3ccc(-c4ncccn4)cc3)C[C@]2(C)[C@H]1C(=O)C1CC1 | 52 | 3250 | > 27 |  | 
11 | CC[C@@H]1C[C@H]2[C@@H]3CCC4=CC(=O)CCC4=C3[C@@H](c3ccc(-c4cccnc4)cc3)C[C@]2(C)[C@H]1C(=O)C1CC1 | 34 | 600 | 53 |  | 
12 | C[C@]12C[C@H](c3ccc(-c4cccnc4)cc3)C3=C4CCC(=O)C=C4CC[C@H]3[C@@H]1CCC21CCCC1=O (stereo partly drawn) | 17 | 330 | 71 | 290 | 

Other lines, results leading:

Row | Efficacy [1] [%] | IC50 (Progesterone receptor [2]) [pM] | Efficacy [3] [%] | EC50 (Progesterone receptor [4]) [pM] | IC50 (Progesterone receptor [5]) [pM] | SMILES
13 | 42 | 7890 | 52 |  |  | CC[C@@H]1C[C@H]2[C@@H]3CCC4=CC(=O)CCC4=C3[C@@H](c3ccc(-c4ccc(OC)nc4)cc3)C[C@]2(C)[C@H]1C(=O)C1CC1
14 | 51 | 8480 | 50 |  |  | C[C@@H]1C[C@H]2[C@@H]3CCC4=CC(=O)CCC4=C3[C@@H](c3ccc(-c4ccc(F)nc4)cc3)C[C@]2(C)[C@H]1C(=O)C1CC1
15 | 42 | 630 | 59 |  |  | COc1ccc(-c2ccc([C@H]3C[C@@]4(C)[C@@H](C[C@@H](C)[C@@H]4C(=O)C4CC4)[C@@H]4CCC5=CC(=O)CCC5=C43)cc2)cn1
16 | 28 | 430 | 57 |  |  | COc1ccc(-c2ccc([C@H]3C[C@]4(C)[C@@H](C(=O)C5CC5)CC[C@H]4[C@@H]4CCC5=CC(=O)CCC5=C43)cc2)cn1
17 | 51 | 3640 | 37 | 360 |  | C[C@@H]1C[C@H]2[C@@H]3CCC4=CC(=O)CCC4=C3[C@@H](c3ccc(-c4ccnnc4)cc3)C[C@]2(C)[C@H]1C(=O)C1CC1
18 | 38 | 130 | 58 |  |  | C[C@]12C[C@H](c3ccc(-c4cccnc4)cc3)C3=C4CCC(=O)C=C4CC[C@H]3[C@@H]1CC[C@]2(C)C(=O)C1CC1
19 | 49 | 270 | 46 |  |  | C[C@@H]1C[C@H]2[C@@H]3CCC4=CC(=O)CCC4=C3[C@@H](c3ccc(-c4cccnc4)cc3)C[C@]2(C)[C@H]1C(=O)C1CC1
20 | 49 | 14800 | 33 |  |  | C[C@@H]1C[C@H]2[C@@H]3CCC4=CC(=O)CCC4=C3[C@@H](c3ccc(-c4ccccn4)cc3)C[C@]2(C)[C@H]1C(=O)C1CC1
21 |  | 200 | 100 | > 100000 |  | CC(=O)O[C@]1(C(C)=O)CC[C@H]2[C@@H]3CCC4=CC(=O)CCC4=C3[C@@H](c3ccc(N(C)C)cc3)C[C@@]21C [ULIPRISTAL ACETATE]
22 |  |  |  |  | 200 | C=C1CCO[C@]12CC[C@H]1[C@@H]3CCC4=CC(=O)CCC4[C@H]3[C@@H](c3ccc(N(C)C)cc3)C[C@@]12C (stereo partly drawn)
23 |  |  |  |  | 200 | CN(C)c1ccc([C@H]2C[C@@]3(C)[C@@H](CC[C@@]34CCCC4=O)[C@@H]3CCC4=CC(=O)CCC4=C32)cc1
